Each block holds one molecule with its values, some of them ahead of it. *1 amine or outer side, *2 acyl side, *3 side chain or, on linkers, in order; H or OH if unused. Where a SMILES comes first, the peptide text is derived from it. Bridges are numbered along the chain shown (N, C = ends). [ ]: non-standard residue; d: D form. The star is where a group is joined. Staurosporine = CO[C@@H]1[C@H](N(C)*)C[C@H]2O[C@]1(C)n1c3ccccc3c3c4c(c5c6ccccc6n2c5c31)C(=O)NC4; Suc = O=C(CCC(=O)[*:2])[*:1]; Dap = NC[C@H](N)C(=O)O; βAla = NCCC(=O)O
Legend:
[1] = molecular target: Receptor tyrosine-protein kinase erbB-2 (Homo sapiens) (UniProt P04626); assay: Binding affinity to human ERBB2 at 500 nM by cell-based competition binding assay relative to control in presence of DTT
In short: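 Commercial (Ambit) competitive kinase-binding panel of 90 kinases measured the binding profile. Run under reducing conditions of 7.5 mM DTT. Binding is expressed relative to control.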

[2] = molecular target: T1, 3-phosphoinositide-dependent protein kinase 1 (Homo sapiens) (UniProt O15530); assay: Binding affinity to human PDPK1 at 500 nM by cell-based competition binding assay relative to control in presence of DTT
T1 sequence (whole entry): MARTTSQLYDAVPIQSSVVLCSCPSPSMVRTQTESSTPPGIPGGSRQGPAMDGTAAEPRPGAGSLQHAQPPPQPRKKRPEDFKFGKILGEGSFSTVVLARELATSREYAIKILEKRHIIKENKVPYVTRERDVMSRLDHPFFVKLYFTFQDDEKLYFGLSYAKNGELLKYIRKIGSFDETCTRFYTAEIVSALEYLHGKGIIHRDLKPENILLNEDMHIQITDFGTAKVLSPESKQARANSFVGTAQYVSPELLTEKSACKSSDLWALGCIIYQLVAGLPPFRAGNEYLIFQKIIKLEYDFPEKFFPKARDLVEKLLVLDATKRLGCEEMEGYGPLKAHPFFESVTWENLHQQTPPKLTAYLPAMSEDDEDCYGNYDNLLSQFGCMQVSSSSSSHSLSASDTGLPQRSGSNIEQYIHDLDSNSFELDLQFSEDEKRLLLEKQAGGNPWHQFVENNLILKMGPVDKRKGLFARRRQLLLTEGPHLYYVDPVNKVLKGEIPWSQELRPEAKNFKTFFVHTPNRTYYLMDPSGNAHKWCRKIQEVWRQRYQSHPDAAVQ

[3] = molecular target: RAC-beta serine/threonine-protein kinase (Homo sapiens) (UniProt P31751); assay: Binding affinity to human AKT2 at 500 nM by cell-based competition binding assay relative to control in presence of DTT
In short: (§1)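 Kinase binding profiling ran on a commercial (Ambit) competitive binding screen against a panel of 90 kinases. The screen used reducing conditions with 7.5 mM DTT. To withstand the DTT, the bivalent ligand was tested as its amide isostere, with the disulfide replaced. A staurosporine derivative carrying a 3 β-alanine linker was run as the reference compound.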

[4] = molecular target: Glycogen synthase kinase-3 beta (Homo sapiens) (UniProt P49841); assay: Binding affinity to human GSK3-beta at 500 nM by cell-based competition binding assay relative to control in presence of DTT
In short: (§2)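 Competition binding screen (Ambit) across a panel of 90 kinases, scoring test ligand displacement of each kinase's binding relative to control. The screen ran under reducing conditions with 7.5 mM DTT.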

[5] = molecular target: Insulin-like growth factor 1 receptor (Homo sapiens) (UniProt P08069); assay: Binding affinity to human IGF1R at 500 nM by cell-based competition binding assay relative to control in presence of DTT; in short: as §2
[6] = molecular target: Mitogen-activated protein kinase 10 (Homo sapiens) (UniProt P53779); assay: Binding affinity to human JNK3 at 200 nM by cell-based competition binding assay relative to control in presence of DTT; in short: as §2
[7] = molecular target: Hepatocyte growth factor receptor (Homo sapiens) (UniProt P08581); assay: Binding affinity to human MET at 200 nM by cell-based competition binding assay relative to control in presence of DTT
[8] = molecular target: Serine/threonine-protein kinase PAK 4 (Homo sapiens) (UniProt O96013); assay: Binding affinity to human PAK4 at 200 nM by cell-based competition binding assay relative to control in presence of DTT
[9] = molecular target: Atypical kinase COQ8A, mitochondrial (Homo sapiens) (UniProt Q8NI60); assay: Binding affinity to human ADCK3 at 200 nM by cell-based competition binding assay relative to control in presence of DTT; in short: as §1
[10] = molecular target: Tyrosine-protein kinase BTK (Homo sapiens) (UniProt Q06187); assay: Binding affinity to human BTK at 200 nM by cell-based competition binding assay relative to control in presence of DTT; in short: as §1
[11] = molecular target: Serine/threonine-protein kinase PLK3 (Homo sapiens) (UniProt Q9H4B4); assay: Binding affinity to human PLK3 at 200 nM by cell-based competition binding assay relative to control in presence of DTT
[12] = molecular target: RAC-alpha serine/threonine-protein kinase (Homo sapiens) (UniProt P31749); assay: Binding affinity to human AKT1 at 50 nM by cell-based competition binding assay relative to control in presence of DTT; in short: as §1
[13] = molecular target: RAC-beta serine/threonine-protein kinase (Homo sapiens) (UniProt P31751); assay: Binding affinity to human AKT2 at 50 nM by cell-based competition binding assay relative to control in presence of DTT; in short: as §1
[14] = tested on: Mast/stem cell growth factor receptor Kit (Homo sapiens), P10721 [D816V]; assay: Binding affinity to human KIT D816V mutant at 50 nM by cell-based competition binding assay relative to control in presence of DTT; in short: as §2
[15] = molecular target: Mitogen-activated protein kinase kinase kinase 9 (Homo sapiens) (UniProt P80192); assay: Binding affinity to human MLK1 at 50 nM by cell-based competition binding assay relative to control in presence of DTT
[16] = molecular target: Serine/threonine-protein kinase PAK 1 (Homo sapiens) (UniProt Q13153); assay: Binding affinity to human PAK1 at 50 nM by cell-based competition binding assay relative to control in presence of DTT
[17] = molecular target: Serine/threonine-protein kinase pim-3 (Homo sapiens) (UniProt Q86V86); assay: Binding affinity to human PIM3 at 50 nM by cell-based competition binding assay relative to control in presence of DTT
[18] = molecular target: Non-receptor tyrosine-protein kinase TYK2 (Homo sapiens) (UniProt P29597); assay: Binding affinity to human TYK2 kinase domain 2 at 50 nM by cell-based competition binding assay relative to control in presence of DTT

Chain of RAC-beta serine/threonine-protein kinase (Homo sapiens) (P31751 whole entry): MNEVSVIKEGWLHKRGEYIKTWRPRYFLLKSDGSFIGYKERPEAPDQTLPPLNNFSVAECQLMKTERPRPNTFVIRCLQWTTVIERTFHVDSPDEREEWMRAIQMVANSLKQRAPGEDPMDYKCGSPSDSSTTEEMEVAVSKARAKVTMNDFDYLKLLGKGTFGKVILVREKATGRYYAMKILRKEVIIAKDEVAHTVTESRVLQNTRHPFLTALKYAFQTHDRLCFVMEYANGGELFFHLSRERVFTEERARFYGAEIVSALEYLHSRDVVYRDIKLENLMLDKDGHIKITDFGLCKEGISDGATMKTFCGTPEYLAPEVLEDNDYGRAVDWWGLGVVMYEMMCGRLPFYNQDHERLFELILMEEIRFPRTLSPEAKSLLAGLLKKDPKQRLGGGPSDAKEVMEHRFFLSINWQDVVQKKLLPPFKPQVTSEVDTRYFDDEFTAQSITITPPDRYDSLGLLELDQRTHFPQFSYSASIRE
Chain of Glycogen synthase kinase-3 beta (Homo sapiens) (P49841 whole entry, looked up): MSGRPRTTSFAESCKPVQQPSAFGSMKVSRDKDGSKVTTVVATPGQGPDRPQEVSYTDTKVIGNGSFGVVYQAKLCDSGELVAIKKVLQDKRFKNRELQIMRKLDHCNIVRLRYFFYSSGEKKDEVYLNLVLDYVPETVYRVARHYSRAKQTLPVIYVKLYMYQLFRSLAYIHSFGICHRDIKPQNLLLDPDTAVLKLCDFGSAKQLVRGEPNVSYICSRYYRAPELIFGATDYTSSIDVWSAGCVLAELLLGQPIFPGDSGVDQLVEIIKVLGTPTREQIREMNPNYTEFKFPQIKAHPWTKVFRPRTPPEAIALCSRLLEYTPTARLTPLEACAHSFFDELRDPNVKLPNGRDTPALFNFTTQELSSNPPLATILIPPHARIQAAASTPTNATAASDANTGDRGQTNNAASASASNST
Chain of Serine/threonine-protein kinase PLK3 (Homo sapiens) (Q9H4B4 whole entry, looked up): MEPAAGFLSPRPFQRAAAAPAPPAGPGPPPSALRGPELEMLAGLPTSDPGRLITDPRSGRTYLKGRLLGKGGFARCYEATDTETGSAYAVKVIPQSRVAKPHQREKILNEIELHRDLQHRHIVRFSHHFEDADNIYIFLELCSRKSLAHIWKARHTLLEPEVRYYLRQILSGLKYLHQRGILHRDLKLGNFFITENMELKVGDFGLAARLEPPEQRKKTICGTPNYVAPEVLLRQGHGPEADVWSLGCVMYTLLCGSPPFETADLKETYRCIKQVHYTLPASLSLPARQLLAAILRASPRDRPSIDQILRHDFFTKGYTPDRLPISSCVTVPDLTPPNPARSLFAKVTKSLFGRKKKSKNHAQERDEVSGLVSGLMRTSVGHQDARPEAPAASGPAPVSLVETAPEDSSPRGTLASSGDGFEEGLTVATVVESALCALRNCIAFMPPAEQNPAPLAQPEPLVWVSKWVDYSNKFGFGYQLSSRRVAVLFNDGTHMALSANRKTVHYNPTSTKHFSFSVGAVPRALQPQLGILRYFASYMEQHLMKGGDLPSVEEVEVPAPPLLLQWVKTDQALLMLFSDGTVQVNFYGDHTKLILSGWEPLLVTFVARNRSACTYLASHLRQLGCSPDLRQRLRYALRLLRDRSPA
Chain of Receptor tyrosine-protein kinase erbB-2 (Homo sapiens) (P04626 whole entry): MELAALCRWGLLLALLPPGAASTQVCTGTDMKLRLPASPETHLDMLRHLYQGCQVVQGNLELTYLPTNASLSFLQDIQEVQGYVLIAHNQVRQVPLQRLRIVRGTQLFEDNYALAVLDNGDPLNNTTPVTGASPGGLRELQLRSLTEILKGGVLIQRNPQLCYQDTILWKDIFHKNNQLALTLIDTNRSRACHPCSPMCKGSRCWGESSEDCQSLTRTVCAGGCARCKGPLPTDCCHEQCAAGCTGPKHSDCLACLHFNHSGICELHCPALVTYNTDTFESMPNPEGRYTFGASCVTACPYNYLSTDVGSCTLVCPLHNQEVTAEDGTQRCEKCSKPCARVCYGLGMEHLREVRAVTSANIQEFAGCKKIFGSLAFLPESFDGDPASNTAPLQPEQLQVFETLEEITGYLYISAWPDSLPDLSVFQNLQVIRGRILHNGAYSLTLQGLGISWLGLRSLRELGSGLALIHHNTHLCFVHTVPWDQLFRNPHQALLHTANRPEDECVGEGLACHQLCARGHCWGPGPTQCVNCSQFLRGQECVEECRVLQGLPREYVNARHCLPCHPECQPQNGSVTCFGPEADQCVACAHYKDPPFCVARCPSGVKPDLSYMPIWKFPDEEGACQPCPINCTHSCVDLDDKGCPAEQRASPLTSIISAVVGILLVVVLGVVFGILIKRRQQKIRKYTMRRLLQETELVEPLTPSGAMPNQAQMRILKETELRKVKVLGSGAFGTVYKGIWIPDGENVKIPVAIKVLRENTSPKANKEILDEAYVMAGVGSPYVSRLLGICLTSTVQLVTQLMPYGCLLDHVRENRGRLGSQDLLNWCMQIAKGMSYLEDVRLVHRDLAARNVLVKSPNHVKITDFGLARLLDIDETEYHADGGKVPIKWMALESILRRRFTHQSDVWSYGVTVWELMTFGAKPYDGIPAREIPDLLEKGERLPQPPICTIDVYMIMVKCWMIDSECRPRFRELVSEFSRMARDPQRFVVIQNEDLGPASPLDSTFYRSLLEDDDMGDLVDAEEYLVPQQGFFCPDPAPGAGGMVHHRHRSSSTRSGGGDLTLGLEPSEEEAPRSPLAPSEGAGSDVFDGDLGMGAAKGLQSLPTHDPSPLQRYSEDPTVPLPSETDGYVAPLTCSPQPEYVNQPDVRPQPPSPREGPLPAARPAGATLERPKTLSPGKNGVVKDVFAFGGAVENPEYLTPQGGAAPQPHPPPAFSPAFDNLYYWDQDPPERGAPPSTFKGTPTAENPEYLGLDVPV
Chain of Tyrosine-protein kinase BTK (Homo sapiens) (Q06187 whole entry): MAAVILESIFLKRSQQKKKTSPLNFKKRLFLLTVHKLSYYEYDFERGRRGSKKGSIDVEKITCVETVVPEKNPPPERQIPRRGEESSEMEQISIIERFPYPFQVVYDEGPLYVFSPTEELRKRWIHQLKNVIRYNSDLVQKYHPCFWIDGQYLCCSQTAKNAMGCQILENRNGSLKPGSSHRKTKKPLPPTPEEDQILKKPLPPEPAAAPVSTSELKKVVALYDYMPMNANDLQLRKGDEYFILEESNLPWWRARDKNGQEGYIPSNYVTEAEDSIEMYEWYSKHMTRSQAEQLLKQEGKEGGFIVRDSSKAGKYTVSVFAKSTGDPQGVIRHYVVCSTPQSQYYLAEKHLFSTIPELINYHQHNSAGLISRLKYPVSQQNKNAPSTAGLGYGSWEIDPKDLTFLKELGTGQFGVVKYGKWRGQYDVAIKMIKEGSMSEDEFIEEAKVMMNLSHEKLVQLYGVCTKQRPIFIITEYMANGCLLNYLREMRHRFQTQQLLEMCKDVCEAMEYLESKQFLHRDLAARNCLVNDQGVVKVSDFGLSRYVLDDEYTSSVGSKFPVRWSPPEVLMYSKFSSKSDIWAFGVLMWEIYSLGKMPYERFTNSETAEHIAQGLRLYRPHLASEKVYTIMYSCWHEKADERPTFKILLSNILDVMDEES
Chain of Insulin-like growth factor 1 receptor (Homo sapiens) (P08069 31-736 limits assumed): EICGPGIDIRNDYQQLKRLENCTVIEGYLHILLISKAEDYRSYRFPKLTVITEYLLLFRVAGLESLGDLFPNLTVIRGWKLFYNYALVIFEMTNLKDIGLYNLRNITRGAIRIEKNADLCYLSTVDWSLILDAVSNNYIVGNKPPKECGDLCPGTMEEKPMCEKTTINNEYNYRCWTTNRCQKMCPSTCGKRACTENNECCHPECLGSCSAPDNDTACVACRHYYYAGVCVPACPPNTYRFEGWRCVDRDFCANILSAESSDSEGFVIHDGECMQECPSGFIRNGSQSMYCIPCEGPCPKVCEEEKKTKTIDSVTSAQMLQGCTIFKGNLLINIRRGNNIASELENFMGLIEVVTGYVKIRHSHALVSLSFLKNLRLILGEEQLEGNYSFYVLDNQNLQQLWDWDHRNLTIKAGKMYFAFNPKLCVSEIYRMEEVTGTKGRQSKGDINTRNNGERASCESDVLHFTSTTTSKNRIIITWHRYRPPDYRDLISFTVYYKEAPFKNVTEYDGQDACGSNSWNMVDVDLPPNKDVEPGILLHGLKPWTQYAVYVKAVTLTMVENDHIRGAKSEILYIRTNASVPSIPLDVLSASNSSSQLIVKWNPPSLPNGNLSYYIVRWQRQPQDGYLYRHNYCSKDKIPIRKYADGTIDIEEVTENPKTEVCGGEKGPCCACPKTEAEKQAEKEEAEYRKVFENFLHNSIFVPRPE
Chain of Insulin-like growth factor 1 receptor (Homo sapiens) (P08069 741-1367 limits assumed): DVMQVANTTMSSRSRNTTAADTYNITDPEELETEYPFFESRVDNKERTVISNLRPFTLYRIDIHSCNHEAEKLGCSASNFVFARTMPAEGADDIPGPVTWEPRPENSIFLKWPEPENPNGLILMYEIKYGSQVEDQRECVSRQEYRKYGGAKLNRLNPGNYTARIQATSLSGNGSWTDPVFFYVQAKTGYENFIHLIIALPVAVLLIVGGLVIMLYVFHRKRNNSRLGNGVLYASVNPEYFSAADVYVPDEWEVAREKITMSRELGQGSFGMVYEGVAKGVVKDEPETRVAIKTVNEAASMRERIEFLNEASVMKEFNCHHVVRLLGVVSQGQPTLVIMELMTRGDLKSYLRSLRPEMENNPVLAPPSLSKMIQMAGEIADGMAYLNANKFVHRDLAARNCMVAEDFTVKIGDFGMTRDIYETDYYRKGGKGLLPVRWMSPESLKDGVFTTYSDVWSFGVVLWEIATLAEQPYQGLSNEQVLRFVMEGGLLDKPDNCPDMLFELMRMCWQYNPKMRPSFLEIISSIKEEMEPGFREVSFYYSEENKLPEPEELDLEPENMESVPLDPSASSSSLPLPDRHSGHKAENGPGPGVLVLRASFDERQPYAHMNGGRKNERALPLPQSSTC

Activity [1]: 95% | Activity [2]: 18% | Activity [3]: 37% | Activity [4]: 94% | Activity [5]: 82%
Compound: CO[C@@H]1[C@H](N(C)C(=O)CCC(=O)NCCC(=O)NCCC(=O)NCCC(N)=O)C[C@H]2O[C@]1(C)n1c3ccccc3c3c4c(c5c6ccccc6n2c5c31)C(=O)NC4

Activity [6]: 65% | Activity [7]: 77% | Activity [8]: 40% | Activity [9]: 96% | Activity [10]: 62% | Activity [11]: 100%
Compound: CO[C@@H]1[C@H](N(C)C(=O)CCC(=O)NCCC(=O)NCCC(=O)NCCC(=O)NCCC(=O)NCCC(=O)NCCC(=O)NCCC(=O)N[C@H]2CSSC[C@@H](C(=O)NCC(N)=O)NC(=O)CNC(=O)[C@H](Cc3ccccc3)NC(=O)[C@H](C(C)C)NC(=O)[C@H](CCCNC(=N)N)NC(=O)[C@H](Cc3ccccc3)NC(=O)[C@H](C(C)C)NC2=O)C[C@H]2O[C@]1(C)n1c3ccccc3c3c4c(c5c6ccccc6n2c5c31)C(=O)NC4 ({Staurosporine-Suc-βAla-βAla-βAla-βAla-βAla-βAla-βAla}-CVFRVFGCG-NH2; disulfide 1-8)

Activity [12]: 100% | Activity [13]: 100% | Activity [14]: 6.5% | Activity [15]: 5.5% | Activity [16]: 66% | Activity [17]: 66% | Activity [18]: 100%
Compound: CO[C@@H]1[C@H](N(C)C(=O)CCC(=O)NCCC(=O)NCCC(=O)NCCC(=O)NCCC(=O)NCCC(=O)NCCC(=O)NCCC(=O)N[C@H]2CNC(=O)C[C@@H](C(N)=O)NC(=O)CNC(=O)[C@H](Cc3ccccc3)NC(=O)[C@H](C(C)C)NC(=O)[C@H](CCCNC(=N)N)NC(=O)[C@H](Cc3ccccc3)NC(=O)[C@H](C(C)C)NC2=O)C[C@H]2O[C@]1(C)n1c3ccccc3c3c4c(c5c6ccccc6n2c5c31)C(=O)NC4 ({Staurosporine-Suc-βAla-βAla-βAla-βAla-βAla-βAla-βAla}-[Dap]VFRVFGD-NH2; lactam 1-8)
